Test results taken from ChEMBL document CHEMBL4038305, “Benzoxaborole Antimalarial Agents. Part 5. Lead Optimization of Novel Amide Pyrazinyloxy Benzoxaboroles and Identification of a Preclinical Candidate” (J Med Chem, 2017).

Key:
[1] = Metabolic stability in rat hepatocytes at 22 uM after 44 hrs; type: ADME, cell-based, Hepatocyte
Plasmodium berghei [2] = test: Antimalarial activity against Plasmodium berghei infected in Swiss Webster mouse assessed as mouse survival rate at 33 mg/kg administered once daily via oral gavage for 4 consecutive days beginning 1 hr after infection measured on day 4 post infection relative to control; type: functional
Method in brief: (§1)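 P. berghei-infected erythrocytes taken from a previously infected mouse were injected intraperitoneally. Oral dosing, once daily for 4 consecutive days, began 1 h after infection, in polyethylene glycol 300/propylene glycol/water (55/25/20 by weight). Chloroquine at 30 mg/kg was the positive control, with a vehicle-only group. Percent survival was recorded daily from day 4 to day 20.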

Plasmodium berghei [3] = test: Antimalarial activity against Plasmodium berghei infected in Swiss Webster mouse assessed as mouse survival rate at 11 mg/kg administered once daily via oral gavage for 4 consecutive days beginning 1 hr after infection measured on day 4 post infection relative to control; type: functional; method in brief: as §1
Plasmodium berghei [4] = test: Antimalarial activity against Plasmodium berghei infected in Swiss Webster mouse assessed as mouse survival rate at 3.7 mg/kg administered once daily via oral gavage for 4 consecutive days beginning 1 hr after infection measured on day 4 post infection relative to control; type: functional; method in brief: as §1
Plasmodium berghei [5] = test: Antimalarial activity against Plasmodium berghei infected in Swiss Webster mouse assessed as mouse survival rate at 0.1 mg/kg administered once daily via oral gavage for 4 consecutive days beginning 1 hr after infection measured on day 4 post infection relative to control; type: functional
Method in brief: (§2)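 Mice given an intraperitoneal injection of P. berghei-infected erythrocytes taken from a previously infected animal. Oral dosing once daily for 4 consecutive days, starting 1 h after infection. Vehicle: polyethylene glycol 300/propylene glycol/water (weight ratio 55/25/20). Percent survival recorded daily from day 4 to day 20. Chloroquine 30 mg/kg and vehicle-only groups served as controls.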

Plasmodium berghei [6] = test: Antimalarial activity against Plasmodium berghei infected in Swiss Webster mouse assessed as mouse survival rate at 100 mg/kg administered once daily via oral gavage for 4 consecutive days beginning 1 hr after infection measured on day 5 post infection relative to control; type: functional; method in brief: as §2
Plasmodium berghei [7] = test: Antimalarial activity against Plasmodium berghei infected in Swiss Webster mouse assessed as mouse survival rate at 33 mg/kg administered once daily via oral gavage for 4 consecutive days beginning 1 hr after infection measured on day 5 post infection relative to control; type: functional; method in brief: as §1
Plasmodium berghei [8] = test: Antimalarial activity against Plasmodium berghei infected in Swiss Webster mouse assessed as mouse survival rate at 0.1 mg/kg administered once daily via oral gavage for 4 consecutive days beginning 1 hr after infection measured on day 5 post infection relative to control; type: functional; method in brief: as §2
Plasmodium berghei [9] = test: Antimalarial activity against Plasmodium berghei infected in Swiss Webster mouse assessed as mouse survival rate at 100 mg/kg administered once daily via oral gavage for 4 consecutive days beginning 1 hr after infection measured on day 6 post infection relative to control; type: functional; method in brief: as §2
Plasmodium berghei [10] = test: Antimalarial activity against Plasmodium berghei infected in Swiss Webster mouse assessed as mouse survival rate at 33 mg/kg administered once daily via oral gavage for 4 consecutive days beginning 1 hr after infection measured on day 6 post infection relative to control; type: functional; method in brief: as §1
Plasmodium berghei [11] = test: Antimalarial activity against Plasmodium berghei infected in Swiss Webster mouse assessed as mouse survival rate at 11 mg/kg administered once daily via oral gavage for 4 consecutive days beginning 1 hr after infection measured on day 6 post infection relative to control; type: functional; method in brief: as §1
Plasmodium berghei [12] = test: Antimalarial activity against Plasmodium berghei infected in Swiss Webster mouse assessed as mouse survival rate at 3.7 mg/kg administered once daily via oral gavage for 4 consecutive days beginning 1 hr after infection measured on day 6 post infection relative to control; type: functional; method in brief: as §1
Plasmodium berghei [13] = test: Antimalarial activity against Plasmodium berghei infected in Swiss Webster mouse assessed as mouse survival rate at 100 mg/kg administered once daily via oral gavage for 4 consecutive days beginning 1 hr after infection measured on day 7 post infection relative to control; type: functional; method in brief: as §2
Plasmodium berghei [14] = test: Antimalarial activity against Plasmodium berghei infected in Swiss Webster mouse assessed as mouse survival rate at 33 mg/kg administered once daily via oral gavage for 4 consecutive days beginning 1 hr after infection measured on day 7 post infection relative to control; type: functional; method in brief: as §1
Plasmodium berghei [15] = test: Antimalarial activity against Plasmodium berghei infected in Swiss Webster mouse assessed as mouse survival rate at 3.7 mg/kg administered once daily via oral gavage for 4 consecutive days beginning 1 hr after infection measured on day 7 post infection relative to control; type: functional; method in brief: as §1
Plasmodium berghei [16] = test: Antimalarial activity against Plasmodium berghei infected in Swiss Webster mouse assessed as mouse survival rate at 33 mg/kg administered once daily via oral gavage for 4 consecutive days beginning 1 hr after infection measured on day 8 post infection relative to control; type: functional; method in brief: as §1
Plasmodium berghei [17] = test: Antimalarial activity against Plasmodium berghei infected in Swiss Webster mouse assessed as mouse survival rate at 11 mg/kg administered once daily via oral gavage for 4 consecutive days beginning 1 hr after infection measured on day 8 post infection relative to control; type: functional; method in brief: as §1
Plasmodium berghei [18] = test: Antimalarial activity against Plasmodium berghei infected in Swiss Webster mouse assessed as mouse survival rate at 33 mg/kg administered once daily via oral gavage for 4 consecutive days beginning 1 hr after infection measured on day 9 post infection relative to control; type: functional; method in brief: as §1
Plasmodium berghei [19] = test: Antimalarial activity against Plasmodium berghei infected in Swiss Webster mouse assessed as mouse survival rate at 33 mg/kg administered once daily via oral gavage for 4 consecutive days beginning 1 hr after infection measured on day 10 post infection relative to control; type: functional; method in brief: as §1
Plasmodium berghei [20] = test: Antimalarial activity against Plasmodium berghei infected in Swiss Webster mouse assessed as mouse survival rate at 100 mg/kg administered once daily via oral gavage for 4 consecutive days beginning 1 hr after infection measured on day 11 post infection relative to control; type: functional; method in brief: as §2
Plasmodium berghei [21] = test: Antimalarial activity against Plasmodium berghei infected in Swiss Webster mouse assessed as mouse survival rate at 33 mg/kg administered once daily via oral gavage for 4 consecutive days beginning 1 hr after infection measured on day 12 post infection relative to control; type: functional; method in brief: as §1
Plasmodium berghei [22] = test: Antimalarial activity against Plasmodium berghei infected in Swiss Webster mouse assessed as mouse survival rate at 100 mg/kg administered once daily via oral gavage for 4 consecutive days beginning 1 hr after infection measured on day 14 post infection relative to control; type: functional; method in brief: as §2
Plasmodium berghei [23] = test: Antimalarial activity against Plasmodium berghei infected in Swiss Webster mouse assessed as mouse survival rate at 33 mg/kg administered once daily via oral gavage for 4 consecutive days beginning 1 hr after infection measured on day 14 post infection relative to control; type: functional; method in brief: as §1
Plasmodium falciparum = test: Antimalarial activity against Plasmodium falciparum 3D7 0087/N9 infected in NOD/SCID IL2R gamma null mouse assessed as reduction in parasitemia administered once daily via oral gavage for 4 consecutive days measured on day 4 post infection; type: functional; settings: 3D7 0087/N9, po, 96 h
Method in brief: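 Human-erythrocyte-engrafted NODscidIL2Rγnull mice carrying P. falciparum Pf3D70087/N9 in peripheral blood; compound given orally once daily for four consecutive days.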

Plasmodium berghei [24] = test: Antimalarial activity against Plasmodium berghei infected in Swiss Webster mouse assessed as mouse survival rate administered once daily via oral gavage for 4 consecutive days beginning 1 hr after infection measured on day 4 post infection; type: functional; method in brief: as §2
Plasmodium berghei [25] = test: Antimalarial activity against Plasmodium berghei infected in Swiss Webster mouse assessed as mouse survival rate at 1.2 mg/kg administered once daily via oral gavage for 4 consecutive days beginning 1 hr after infection measured on day 4 post infection relative to control; type: functional; method in brief: as §2
Plasmodium berghei [26] = test: Antimalarial activity against Plasmodium berghei infected in Swiss Webster mouse assessed as mouse survival rate at 1.2 mg/kg administered once daily via oral gavage for 4 consecutive days beginning 1 hr after infection measured on day 6 post infection relative to control; type: functional; method in brief: as §2

| SMILES | Stability [1] | survival at 33 mg/kg (Plasmodium berghei [2]) [%] | survival at 11 mg/kg (Plasmodium berghei [3]) [%] | survival at 3.7 mg/kg (Plasmodium berghei [4]) [%] | survival at 0.1 mg/kg (Plasmodium berghei [5]) [%] | survival at 100 mg/kg (Plasmodium berghei [6]) [%] | survival at 33 mg/kg (Plasmodium berghei [7]) [%] | survival at 0.1 mg/kg (Plasmodium berghei [8]) [%] | survival at 100 mg/kg (Plasmodium berghei [9]) [%] | survival at 33 mg/kg (Plasmodium berghei [10]) [%] | survival at 11 mg/kg (Plasmodium berghei [11]) [%] | survival at 3.7 mg/kg (Plasmodium berghei [12]) [%] | survival at 100 mg/kg (Plasmodium berghei [13]) [%] | survival at 33 mg/kg (Plasmodium berghei [14]) [%] | survival at 3.7 mg/kg (Plasmodium berghei [15]) [%] | survival at 33 mg/kg (Plasmodium berghei [16]) [%] | survival at 33 mg/kg (Plasmodium berghei [18]) [%] | survival at 33 mg/kg (Plasmodium berghei [19]) [%] | survival at 100 mg/kg (Plasmodium berghei [20]) [%] | survival at 33 mg/kg (Plasmodium berghei [21]) [%] | other results |
| --- | --- | --- | --- | --- | --- | --- | --- | --- | --- | --- | --- | --- | --- | --- | --- | --- | --- | --- | --- | --- | --- |
| Cc1c(Oc2cnc(C(=O)N3CC(O)(C(F)(F)F)C3)cn2)ccc2c1B(O)OC2 | Stable | 100 | 100 | 100 | 100 | 100 | 100 | 100 | 100 | 100 | 100 | 100 | 100 | 100 | 0 | 100 | 100 | 50 | 100 | 50 | survival at 11 mg/kg (Plasmodium berghei [17]): 0%; survival at 100 mg/kg (Plasmodium berghei [22]): 100%; survival at 33 mg/kg (Plasmodium berghei [23]): 0%; ED90 (Plasmodium falciparum): < 5 mg/kg; ED90 (Plasmodium berghei [24]): 5.7 mg/kg |
| CCC1(O)CN(C(=O)c2cnc(Oc3ccc4c(c3C)B(O)OC4)cn2)C1 | Stable | 100 | 100 | 100 | 100 | 100 | 100 | 100 | 100 | 100 | 100 | 100 | 100 | 100 | 0 | 100 | 80 | 20 | 100 | 20 | survival at 1.2 mg/kg (Plasmodium berghei [25]): 100%; survival at 1.2 mg/kg (Plasmodium berghei [26]): 100%; survival at 11 mg/kg (Plasmodium berghei [17]): 0%; survival at 100 mg/kg (Plasmodium berghei [22]): 0%; survival at 33 mg/kg (Plasmodium berghei [23]): 0%; ED90 (Plasmodium falciparum): 0.84 mg/kg; ED90 (Plasmodium berghei [24]): 4.8 mg/kg |
| Cc1c(Oc2cnc(C(=O)N3CC(O)(C4CC4)C3)cn2)ccc2c1B(O)OC2 | Stable | 100 | 100 | 100 | 100 | 100 | 100 | 100 | 100 | 100 | 100 | 100 | 100 | 100 | 0 | 100 | 100 | 40 | 100 | 40 | survival at 1.2 mg/kg (Plasmodium berghei [25]): 100%; survival at 1.2 mg/kg (Plasmodium berghei [26]): 100%; survival at 100 mg/kg (Plasmodium berghei [22]): 0%; survival at 33 mg/kg (Plasmodium berghei [23]): 0%; ED90 (Plasmodium falciparum): < 5 mg/kg; ED90 (Plasmodium berghei [24]): 10.3 mg/kg |
| Cc1c(Oc2cnc(C(=O)N3CC(O)(C(C)C)C3)cn2)ccc2c1B(O)OC2 | Stable | 100 | 100 | 100 | 100 | 100 | 100 | 100 | 100 | 100 | 100 | 100 | 100 | 100 | 0 | 100 | 100 | 100 | 100 | 100 | survival at 11 mg/kg (Plasmodium berghei [17]): 60%; survival at 100 mg/kg (Plasmodium berghei [22]): 100%; survival at 33 mg/kg (Plasmodium berghei [23]): 0%; ED90 (Plasmodium falciparum): < 5 mg/kg; ED90 (Plasmodium berghei [24]): 4.5 mg/kg |
| Cc1c(Oc2cnc(C(=O)N3CC(C)(O)C3)cn2)ccc2c1B(O)OC2 | Stable | 100 | 100 | 100 | 100 | 100 | 100 | 100 | 100 | 100 | 100 | 100 | 100 | 100 | 60 | 100 | 100 | 100 | 100 | 100 | survival at 1.2 mg/kg (Plasmodium berghei [25]): 100%; survival at 1.2 mg/kg (Plasmodium berghei [26]): 100%; survival at 11 mg/kg (Plasmodium berghei [17]): 100%; survival at 100 mg/kg (Plasmodium berghei [22]): 60%; survival at 33 mg/kg (Plasmodium berghei [23]): 0%; ED90 (Plasmodium falciparum): 0.85 mg/kg; ED90 (Plasmodium berghei [24]): 1.9 to 1.92 mg/kg |
